According to ChEMBL document CHEMBL4350999, “Enhanced tumor retention of NTSR1-targeted agents by employing a hydrophilic cysteine cathepsin inhibitor” (Eur J Med Chem, 2019):
Active and inactive are the calls of the source. No cut-off for these calls is given here.

How the values were obtained:
[1] = Drug uptake in lung of SCID mouse xenografted with human HT-29 cells at 0.37 MBq/mouse, iv measured at 72 hrs using 177Lu labelled compound by gamma counter analysis; assay type: ADME, organism-based; settings: in vivo
How it was run: (§1)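 Female SCID mice (5 weeks) bore s.c. flank xenografts of HT-29 cells (5 × 10^6 in Matrigel), used at about 80 mm3 (two weeks) and randomized. Each mouse received 10 μCi (0.37 MBq) of HPLC-purified 177Lu-conjugate via tail vein. Tissues were excised, weighed and gamma-counted, expressed as %ID/g; mean ± SD, n = 5.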

[2] = Drug uptake in spleen of SCID mouse xenografted with human HT-29 cells at 0.37 MBq/mouse, iv measured at 24 hrs using 177Lu labelled compound by gamma counter analysis; assay type: ADME, organism-based; settings: in vivo
How it was run: (§2)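 Female SCID mice (5 weeks old) received s.c. flank HT-29 cells (5 × 10^6 in Matrigel). At ~80 mm3, two weeks later, mice were randomized and given 10 μCi (0.37 MBq) of purified 177Lu conjugate i.v. by tail vein. Mice were killed at 4, 24 or 72 h. Tissues were weighed and gamma counted as %ID/g, mean ± SD, n = 5. Tumor-to-tissue ratios were calculated.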

[3] = Drug uptake in kidney of SCID mouse xenografted with human HT-29 cells at 0.37 MBq/mouse, iv measured at 24 hrs using 177Lu labelled compound by gamma counter analysis; assay type: ADME, organism-based; settings: in vivo; how it was run: as §1
[4] = Drug uptake in liver of SCID mouse xenografted with human HT-29 cells at 0.37 MBq/mouse, iv measured at 24 hrs using 177Lu labelled compound by gamma counter analysis; assay type: ADME, organism-based; settings: in vivo; how it was run: as §1
[5] = Drug uptake in SCID mouse xenografted with human HT-29 cells assessed as tumour retention at 0.37 MBq/mouse, iv measured at 24 hrs using 177Lu labelled compound by gamma counter analysis; assay type: ADME, organism-based; settings: in vivo
How it was run: (§3)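 Female SCID mice bearing s.c. flank HT-29 xenografts (5 × 10^6 cells in Matrigel, ~80 mm3). Given 10 μCi (0.37 MBq) 177Lu conjugate i.v. by tail vein; groups sacrificed at 4, 24, 72 h. Tissues weighed and gamma-counted as %ID/g, excretion as %ID; n = 5, mean ± SD. Blocking arms: colchicine 1 mg/kg i.p. beforehand, or D-lysine 40 mg/kg co-injected.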

[6] = Drug excretion in SCID mouse xenografted with human HT-29 cells at 0.37 MBq/mouse, iv measured at 4 hrs using 177Lu labelled compound by gamma counter analysis; assay type: ADME, organism-based; settings: in vivo; how it was run: as §3
[7] = Drug uptake in pancreas of SCID mouse xenografted with human HT-29 cells at 0.37 MBq/mouse, iv measured at 24 hrs using 177Lu labelled compound by gamma counter analysis; assay type: ADME, organism-based; settings: in vivo; how it was run: as §1
[8] = Drug uptake in pancreas of SCID mouse xenografted with human HT-29 cells at 0.37 MBq/mouse, iv measured at 4 hrs using 177Lu labelled compound by gamma counter analysis; assay type: ADME, organism-based; settings: in vivo; how it was run: as §1
[9] = 1-Octanol-PBS buffer distribution coefficient, log D of natEu labelled compound at pH 7.4 by time resolved fluorescence analysis; assay type: physicochemical
How it was run: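 natEu-labelled conjugate (300 μg) in 0.2 mL PBS pH 7.4 partitioned against 0.2 mL 1-octanol; 100 μL aliquots from each layer dried under vacuum and taken up in water. Time-resolved fluorescence read at 590 nm with 380 nm excitation, and LogD7.4 calculated from the two layers.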

Cathepsin B = Cathepsin B (Homo sapiens, UniProt P07858); experiment: Inhibition of human liver cathepsin B assessed as second order rate constant using Z-Arg-Arg-AMC as substrate measured every 5 mins for 1 hr by fluorescence assay
How it was run: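 Human liver cathepsin B, 2 nM final, in 0.1 M phosphate pH 5.8 (1 mM EDTA, 2.7 mM DTT, 0.03% Brij35). Enzyme mixed with conjugate (1–500 nM final), then Z-Arg-Arg-AMC added (800 μM final); 37 °C. […] Biological triplicate.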

[10] = Drug uptake in brain of SCID mouse xenografted with human HT-29 cells at 0.37 MBq/mouse, iv measured at 4 hrs using 177Lu labelled compound by gamma counter analysis; assay type: ADME, organism-based; settings: in vivo; how it was run: as §1
[11] = Drug uptake in stomach of SCID mouse xenografted with human HT-29 cells at 0.37 MBq/mouse, iv measured at 24 hrs using 177Lu labelled compound by gamma counter analysis; assay type: ADME, organism-based; settings: in vivo; how it was run: as §2
[12] = Drug uptake in small intestine of SCID mouse xenografted with human HT-29 cells at 0.37 MBq/mouse, iv measured at 4 hrs using 177Lu labelled compound by gamma counter analysis; assay type: ADME, organism-based; settings: in vivo; how it was run: as §1
[13] = Drug uptake in brain of SCID mouse xenografted with human HT-29 cells at 0.37 MBq/mouse, iv measured at 24 hrs using 177Lu labelled compound by gamma counter analysis; assay type: ADME, organism-based; settings: in vivo; how it was run: as §1
[14] = Drug uptake in stomach of SCID mouse xenografted with human HT-29 cells at 0.37 MBq/mouse, iv measured at 4 hrs using 177Lu labelled compound by gamma counter analysis; assay type: ADME, organism-based; settings: in vivo; how it was run: as §2
[15] = Drug uptake in lung of SCID mouse xenografted with human HT-29 cells at 0.37 MBq/mouse, iv measured at 24 hrs using 177Lu labelled compound by gamma counter analysis; assay type: ADME, organism-based; settings: in vivo; how it was run: as §1
[16] = Drug uptake in muscle of SCID mouse xenografted with human HT-29 cells at 0.37 MBq/mouse, iv measured at 72 hrs using 177Lu labelled compound by gamma counter analysis; assay type: ADME, organism-based, Muscle tissue; settings: in vivo; how it was run: as §1
[17] = Drug uptake in blood of SCID mouse xenografted with human HT-29 cells at 0.37 MBq/mouse, iv measured at 4 hrs using 177Lu labelled compound by gamma counter analysis; assay type: ADME, organism-based; settings: in vivo; how it was run: as §3
[18] = Drug internalization in cytoplasm of human HT-29 cells within 2 hrs using Eu labelled compound by lysotracker green staining confocal microscopic analysis; assay type: ADME, subcellular; settings: ht-29, 2 h
How it was run: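 HT-29 cells (1.25 × 10^5/well) incubated 2 h at 37 °C with natEu conjugate (5 μM), with or without N1 (20 μM). Lysotracker Green (100 nM) added for 1 h; cells washed, formaldehyde-fixed and imaged confocally at 405/488 nm excitation. Mean pixel intensity normalized to cell count.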

[19] = Drug uptake in heart of SCID mouse xenografted with human HT-29 cells at 0.37 MBq/mouse, iv measured at 24 hrs using 177Lu labelled compound by gamma counter analysis; assay type: ADME, organism-based; settings: in vivo; how it was run: as §1
[20] = Drug excretion in SCID mouse xenografted with human HT-29 cells at 0.37 MBq/mouse, iv measured at 24 hrs using 177Lu labelled compound by gamma counter analysis; assay type: ADME, organism-based; settings: in vivo; how it was run: as §3
[21] = Drug uptake in bone of SCID mouse xenografted with human HT-29 cells at 0.37 MBq/mouse, iv measured at 72 hrs using 177Lu labelled compound by gamma counter analysis; assay type: ADME, organism-based, Bone element; settings: in vivo; how it was run: as §1
[22] = Ratio of drug uptake in SCID mouse xenograted with human HT-29 cells assessed as tumour retention to drug uptake in kidney of SCID mouse xenografted with human HT-29 cells measured after 4 hrs using 177Lu labelled compound; assay type: ADME, tissue-based, Tumor/Kidney; how it was run: as §2
[23] = Ratio of drug uptake in SCID mouse xenograted with human HT-29 cells assessed as tumour retention to drug uptake in pancreas of SCID mouse xenografted with human HT-29 cells measured after 72 hrs using 177Lu labelled compound; assay type: ADME, tissue-based, Tumor/Pancreas; how it was run: as §2
[24] = Ratio of drug uptake in SCID mouse xenograted with human HT-29 cells assessed as tumour retention to drug uptake in large intestine of SCID mouse xenografted with human HT-29 cells measured after 4 hrs using 177Lu labelled compound; assay type: ADME, tissue-based, Tumor/Large intestine; how it was run: as §2

Compound	Drug uptake [1]	Drug uptake [2]	Drug uptake [3]	Drug uptake [4]	Drug uptake [5]	Drug excretion [6]	Drug uptake [7]	Drug uptake [8]	logD [9]	Drug uptake [10]	Drug uptake [11]	Drug uptake [12]	Drug uptake [13]	Drug uptake [14]	Drug uptake [15]	Drug uptake [16]	Drug uptake [17]	Drug uptake [19]	Drug excretion [20]	Drug uptake [21]	further results
Cc1cc(O)cc(C)c1C[C@H](NC(=O)[C@@H]1CCCN1C(=O)[C@H](CCCNC(=N)N)NC(=O)[C@H](CCCNC(=N)N)N(C)C(=O)[C@@H]1CCCN1C(=O)[C@H](CCCCN)NC(=O)[C@@H](CO)NC(=O)[C@@H](CO)NC(=O)[C@@H](CO)NC(=O)[C@H](Cc1cn(CCNC(=O)[C@H](CCCNC(=N)N)NC(=O)[C@H](CC(C)C)NC(=O)CCC(=O)O)nn1)NC(=O)CN1CCN(CC(=O)O)CCN(CC(=O)O)CCN(CC(=O)O)CC1)C(=O)N[C@H](C(=O)N[C@@H](CC(C)C)C(=O)O)C(C)(C)C	0.24 % ID/g	1.6 % ID/g	39 % ID/g	0.4 % ID/g	4.4 % ID/g	75 %ID	0.11 % ID/g	0.12 % ID/g	-3.71	0.02 % ID/g	0.15 % ID/g	2.9 % ID/g	0.01 % ID/g	0.27 % ID/g	0.25 % ID/g	0.01 % ID/g	0.01 % ID/g	0.01 % ID/g	84.7 %ID	0.12 % ID/g	inhibition (Cathepsin B): inactive; Drug uptake [18]: Active
Cc1cc(O)cc(C)c1C[C@H](NC(=O)[C@@H]1CCCN1C(=O)[C@H](CCCNC(=N)N)NC(=O)[C@H](CCCNC(=N)N)N(C)C(=O)[C@@H]1CCCN1C(=O)[C@H](CCCCN)NC(=O)[C@@H](CO)NC(=O)[C@@H](CO)NC(=O)[C@@H](CO)NC(=O)[C@H](Cc1cn(CC(=O)N[C@H](CO)C(=O)N[C@H](CO)C(=O)N[C@H](CO)C(=O)NCC(=O)NCCCC[C@H](NC(=O)[C@H](Cc2ccccc2)NC(=O)OCc2ccccc2)C(=O)NCCc2ccccc2)nn1)NC(=O)CN1CCN(CC(=O)O)CCN(CC(=O)O)CCN(CC(=O)O)CC1)C(=O)N[C@H](C(=O)N[C@@H](CC(C)C)C(=O)O)C(C)(C)C	1.2 % ID/g	18 % ID/g	55 % ID/g	8.3 % ID/g	5.1 % ID/g	36.6 %ID	0.77 % ID/g	0.84 % ID/g		0.11 % ID/g	0.9 % ID/g	7.6 % ID/g	0.04 % ID/g	1.6 % ID/g	2.2 % ID/g	0.12 % ID/g	0.83 % ID/g	0.6 % ID/g	56 %ID	1 % ID/g	
Cc1cc(C)c(C(=O)OCC(=O)[C@H](CCCCNC(=O)CNC(=O)[C@@H](CO)NC(=O)[C@@H](CO)NC(=O)[C@@H](CO)NC(=O)Cn2cc(C[C@H](NC(=O)CN3CCN(CC(=O)O)CCN(CC(=O)O)CCN(CC(=O)O)CC3)C(=O)N[C@H](CO)C(=O)N[C@H](CO)C(=O)N[C@H](CO)C(=O)N[C@@H](CCCCN)C(=O)N3CCC[C@H]3C(=O)N(C)[C@@H](CCCNC(=N)N)C(=O)N[C@@H](CCCNC(=N)N)C(=O)N3CCC[C@H]3C(=O)N[C@@H](Cc3c(C)cc(O)cc3C)C(=O)N[C@H](C(=O)N[C@@H](CC(C)C)C(=O)O)C(C)(C)C)nn2)NC(=O)[C@H](Cc2ccccc2)NC(=O)OCc2ccccc2)c(C)c1	5 % ID/g	17 % ID/g	62 % ID/g	26 % ID/g	10 % ID/g	16.6 %ID	0.6 % ID/g	0.89 % ID/g	-2.1	0.09 % ID/g	0.9 % ID/g	6.1 % ID/g	0.04 % ID/g	1.7 % ID/g	6 % ID/g	0.15 % ID/g	1.22 % ID/g	0.9 % ID/g	35 %ID	1.1 % ID/g	Ratio [22]: 0.13; Ratio [23]: 6.5; Ratio [24]: 2.7
